A short description of data set [1]: Dissociation constant, pKa of the compound with quinoline heteroaromatic N atom by pH titration method. Type of data set: physicochemical.
Data set [2] in a line: Dissociation constant, pKa of the compound with basic tertiary amino group by pH titration method. Type of data set: physicochemical.
The nature of data set [3]: Inhibition of beta-hematin formation assessed as equivalents of drug relative to hematin for 50% inhibition at pH 4.5 by BHIA assay. The class given is functional. The essentials: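 β-Hematin formation mediated by 4.5 M acetate, pH 4.5, in a 96-well plate format. Unconverted hematin is dissolved with 5% (v/v) aqueous pyridine at pH 7.5, which leaves β-hematin undissolved. Result expressed as equivalents of compound relative to hematin at 50% inhibition.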

The test system of data set [4] is Plasmodium falciparum. As to the kind of experiment: Antimalarial activity against erythrocyte stages of chloroquine-sensitive Plasmodium falciparum D10 infected in human erythrocytes by lactate dehydrogenase assay. Type of data set: functional, organism-based. The method in brief:
(§1)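 Asexual blood-stage P. falciparum in continuous culture (modified Trager–Jensen), read out by parasite lactate dehydrogenase. Stocks are 2 mg/mL in DMSO or methanol. […] IC50 comes from nonlinear dose–response fitting.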

Data set [5] has as its system Plasmodium falciparum. The data set can be described thus: Antimalarial activity against erythrocyte stages of chloroquine-resistant Plasmodium falciparum K1 infected in human erythrocytes by lactate dehydrogenase assay. Type of data set: functional, organism-based. The essentials:
as §1

For data set [6], the system named is Plasmodium falciparum. The data set can be described thus: Resistance index, ratio of IC50 for chloroquine-resistant Plasmodium falciparum K1 to IC50 for chloroquine-sensitive Plasmodium falciparum D10. Type of data set: functional. The method in brief: (§2)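 Resistance index is the IC50 against the resistant strain divided by the IC50 against D10. Both IC50s come from the lactate dehydrogenase growth assay on asexual blood stages, run by the same serial-dilution protocol.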

Data set [7] concerns Plasmodium falciparum. As to the kind of experiment: Antimalarial activity against erythrocyte stages of chloroquine-resistant Plasmodium falciparum Dd2 infected in human erythrocytes by lactate dehydrogenase assay. The class given is functional, organism-based. The method in brief:
as §1

Data set [8] relates to Plasmodium falciparum. The data set can be described thus: Antimalarial activity against erythrocyte stages of chloroquine-resistant Plasmodium falciparum W2 infected in human erythrocytes by lactate dehydrogenase assay. Type of data set: functional, organism-based. The essentials:
as §1

In data set [9] the test system is Plasmodium falciparum. As to the kind of experiment: Antimalarial activity against erythrocyte stages of chloroquine-resistant Plasmodium falciparum RSA11 infected in human erythrocytes by lactate dehydrogenase assay. The class given is functional, organism-based. The method in brief:
as §1

The next data set has as its system CHO. The data set can be described thus: Cytotoxicity against CHO cells by MTT assay. The class given is cell-based. The settings on record: Cricetulus griseus. The essentials: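 CHO cells, MTT colorimetric growth read-out. Compound from a 2 mg/mL stock, tested from 100 μg/mL in 10-fold serial dilutions in complete medium (5 concentrations, lowest 0.01 μg/mL). Emetine reference. IC50 from nonlinear dose–response fitting; mean ± SEM, n = 3.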
(In general: Tetrazolium dyes change colour on reduction, which living cells bring about.)

The nature of data set [10]: Selectivity index, ratio of IC50 for CHO cells to IC50 for chloroquine-sensitive Plasmodium falciparum D10. The settings on record: hamster, read-out: Ratio IC50. Type of data set: toxicity, cell-based. The essentials:
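The D10 value came from parasite lactate dehydrogenase read-out on erythrocytic cultures, 10 two-fold dilutions from 100 ng/mL, with nonlinear dose–response fitting.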

The target in data set [11] is T1, Chloroquine resistance transporter (Plasmodium falciparum, UniProt Q9N623).
T1 sequence (Q9N623 whole entry): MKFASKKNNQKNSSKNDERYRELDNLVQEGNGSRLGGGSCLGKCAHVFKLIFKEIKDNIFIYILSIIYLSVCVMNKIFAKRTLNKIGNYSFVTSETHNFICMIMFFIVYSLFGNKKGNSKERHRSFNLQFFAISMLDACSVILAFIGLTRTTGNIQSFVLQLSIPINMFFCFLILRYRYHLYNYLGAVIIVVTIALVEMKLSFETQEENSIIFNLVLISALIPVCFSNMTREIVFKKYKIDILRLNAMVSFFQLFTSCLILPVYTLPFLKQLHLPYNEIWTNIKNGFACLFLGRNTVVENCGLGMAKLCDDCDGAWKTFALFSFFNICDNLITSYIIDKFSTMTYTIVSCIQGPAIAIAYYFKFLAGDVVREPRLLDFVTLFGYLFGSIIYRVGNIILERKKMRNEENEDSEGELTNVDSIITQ
The data set can be described thus: Inhibition of chloroquine-resistant Plasmodium falciparum Dd2 chloroquine resistance transporter expressed in xenopus laevis oocytes assessed as inhibition of [3H]chloroquine uptake after 1 to 2 hrs. The class given is cell-based, Oocyte.

For data set [12], the target named is T2, Chloroquine resistance transporter (Plasmodium falciparum) (UniProt Q9N623).
T2 sequence (whole entry): T1 sequence (Q9N623 whole entry)
As to the kind of experiment: Inhibition of chloroquine-sensitive Plasmodium falciparum D10 chloroquine resistance transporter expressed in xenopus laevis oocytes assessed as inhibition of [3H]chloroquine uptake after 1 to 2 hrs. The class given is cell-based. The settings on record: Oocyte.

Data set [13] concerns Plasmodium falciparum. As to the kind of experiment: Resistance index, ratio of IC50 for chloroquine-resistant Plasmodium falciparum Dd2 to IC50 for chloroquine-sensitive Plasmodium falciparum D10. The class given is functional. The method in brief: as §2
Data set [14] has as its system Plasmodium falciparum. As to the kind of experiment: Resistance index, ratio of IC50 for chloroquine-resistant Plasmodium falciparum W2 to IC50 for chloroquine-sensitive Plasmodium falciparum D10. The class given is functional. The method in brief:
as §2

Data set [15] has as its system Plasmodium falciparum. As to the kind of experiment: Resistance index, ratio of IC50 for chloroquine-resistant Plasmodium falciparum RSA11 to IC50 for chloroquine-sensitive Plasmodium falciparum D10. The class given is functional. The method in brief:
as §2

The test system of data set [16] is Plasmodium berghei. The data set can be described thus: Antimalarial activity against Plasmodium berghei infected in NMRI mouse assessed as host survival time at 30 mg/kg, po administered as a single dose 4 hrs post infection (reference value: 4 days).
Data set [17] deals with Plasmodium berghei. The data set can be described thus: Antimalarial activity against Plasmodium berghei infected in NMRI mouse assessed as host survival time at 100 mg/kg, po administered as a single dose 4 hrs post infection (reference value: 4 days).
In data set [18] the test system is Plasmodium berghei. As to the kind of experiment: Antimalarial activity against Plasmodium berghei infected in NMRI mouse assessed as reduction of parasitemia level at 30 mg/kg, po administered as single dose 4 hrs post infection (reference value: 2.76%). Set-up: scale not given: the % may be the effect or the level left.
The subject of data set [19] is Plasmodium berghei. The data set can be described thus: Antimalarial activity against Plasmodium berghei infected in NMRI mouse assessed as reduction of parasitemia level at 100 mg/kg, po administered as single dose 4 hrs post infection (reference value: 0.16%). Set-up: scale not given: the % may be the effect or the level left.
The subject of data set [20] is Plasmodium berghei. The data set can be described thus: Antimalarial activity against Plasmodium berghei infected in NMRI mouse assessed as parasitized red blood cells level at 30 mg/kg, po administered as single dose 4 hrs post infection measured on day 4 (reference value: 78%).
For data set [21], the system named is Plasmodium berghei. The data set can be described thus: Antimalarial activity against Plasmodium berghei infected in NMRI mouse assessed as parasitized red blood cells level at 100 mg/kg, po administered as single dose 4 hrs post infection measured on day 4 (reference value: 78%).

Activity calls are given as the source filed them. No cut-off for these calls is given here.

One may read the pKa as the pH at which an ionisable group is half protonated. For `CN(Cc1ccccc1)Cc1ccc(CNc2ccnc3cc(Cl)ccc23)cc1`, the pKa in [1] came out at 7.56; in data set [2] it was 9.9. The IC50 in data set [3] is 0.32 equivalents; in the data set on Plasmodium falciparum [4], 0.022 µM; with Plasmodium falciparum [5], 0.025 µM; with Plasmodium falciparum [7], 0.026 µM; in the data set on Plasmodium falciparum [8], 0.023 µM; in the data set with Plasmodium falciparum [9], 0.038 µM. Further, the IC50 is more than 249 µM in the data set with CHO and 69 µM in [11]. The “Ratio IC50” value in the data set on Plasmodium falciparum [6] is listed as 0.9; with Plasmodium falciparum [13], 1.2; in the data set with Plasmodium falciparum [14] it was 1; in the data set on Plasmodium falciparum [15], 1.7. Besides, the selectivity ratio in data set [10] is more than 9220. The inhibition result in [12] is “Active”. Besides, the results for the Time with Plasmodium berghei [16] and in the data set with Plasmodium berghei [17] were 6.7 days and 10 days, respectively. The Activity with Plasmodium berghei [18] is given as 97%; in the data set with Plasmodium berghei [19] it was 99.8%; in the data set on Plasmodium berghei [20], 2.16%; in the data set on Plasmodium berghei [21] it was 0.12%.

The record behind these values is ChEMBL document CHEMBL1828581 (J Med Chem, 2011).
